Laboratory results from ChEMBL document CHEMBL5329188, “Design, synthesis, and biological evaluation of 3,3'-diindolylmethane N-linked glycoconjugate as a leishmanial topoisomerase IB inhibitor with reduced cytotoxicity” (RSC Med Chem, 2023).
Activity calls are given as the source filed them. No cut-off for these calls is given here.

Legend:
[1] = system: Leishmania donovani; test: Antileishmanial activity against Leishmania donovani MHOM/IN/80/Dd8 promastigotes assessed as reduction in promastigotes viability incubated for 24 hrs by resazurin-based alamar blue dye assay; format: functional, organism-based; settings: MHOM/IN/80/Dd8, 24 h
Summary of the method: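 L. donovani DD8 promastigotes, exponential phase, in M199 with 10% heat-inactivated FBS at 24 ± 1 °C, 5×10^6 cells per well. Exposed 24 h to 100, 50, 25, 12.5 and 6.25 μM (1 mM DMSO stocks). Viability read with resazurin (Alamar Blue, 20 μg ml^-1 final), excitation 550 nm and emission 590 nm. Amphotericin B standard. IC50 from curve fit; mean ± SD of three independent experiments.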

[2] = system: Leishmania donovani; test: Inhibition of recombinant Leishmania donovani DNA topoisomerase IB mediated relaxation activity expressed in Escherichia coli BL21 (DE3) cells using supercoiled pHOT1 DNA as substrate at 60 uM incubated for 25 mins by EtBr staining based agarose gel electrophoresis analysis
Summary of the method: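 LdTopILS was co-expressed from pET16bLdTOP1L and pET16bLdTOP1S in E. coli BL21(DE3), induced with 0.5 mM IPTG at OD600 0.6 for 12 h at 22 °C, and Ni-NTA purified. Enzyme and supercoiled pHOT1 (3:1 molar) ran 25 min at 37 °C in 25 mM Tris-Cl pH 7.5, 5% glycerol, 50 mM KCl, 0.5 mM DTT, 10 mM MgCl2, 30 µg/ml BSA. DMSO 4% v/v was the solvent control. Relaxed versus supercoiled bands were quantified on 1% agarose with EtBr.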

[3] = system: Leishmania donovani; test: Inhibition of recombinant Leishmania donovani DNA topoisomerase IB mediated relaxation activity expressed in Escherichia coli BL21 (DE3) cells using supercoiled pHOT1 DNA as substrate at 500 uM incubated for 25 mins by EtBr staining based agarose gel electrophoresis analysis relative to control
Summary of the method: (§1)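 His-tagged LdTopILS expressed from pET16b plasmids in E. coli BL21(DE3) (0.5 mM IPTG, 22 °C, 12 h) and Ni-NTA purified. Enzyme mixed with supercoiled pHOT1 at 3:1 molar ratio in 25 mM Tris-Cl pH 7.5, 5% glycerol, 50 mM KCl, 0.5 mM DTT, 10 mM MgCl2, 30 μg ml^-1 BSA for 25 min at 37 °C. Controls: CPT 60 μM and DMSO 4% v/v. Products run on 1% agarose, EtBr stained, relaxed vs supercoiled quantified.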

[4] = system: J774.A1; test: Cytotoxicity against mouse J774.A1 cells assessed as reduction in viability at 10 uM incubated for 20 hrs by MTT assay; format: toxicity, cell-based; settings: j774.a1, 20 h
Summary of the method: (§2)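 J774A.1 murine macrophages in DMEM, 2×10^4 cells per well, adhered overnight. Treated in triplicate at 100, 50, 30, 20 and 10 μM with 0.1% final DMSO (DMSO negative control, amphotericin B positive control) for 20 h. MTT (2.5 mg ml^-1 in PBS) added for 4 h at 37 °C, formazan dissolved in DMSO, OD 570 nm. CC50 from curve fit; mean ± SD of three independent experiments.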

[5] = system: J774.A1; test: Cytotoxicity against mouse J774.A1 cells assessed as reduction in viability at 30 uM incubated for 20 hrs by MTT assay; format: toxicity, cell-based; settings: j774.a1, 20 h; summary of the method: as §2
[6] = Cytotoxicity against mouse J774.A1 cells assessed as reduction in viability incubated for 20 hrs by MTT assay; format: toxicity, cell-based; summary of the method: as §2
[7] = system: J774.A1; test: Cytotoxicity against mouse J774.A1 cells assessed as reduction in viability at 50 uM incubated for 20 hrs by MTT assay; format: toxicity, cell-based; settings: j774.a1, 20 h; summary of the method: as §2
[8] = system: J774.A1; test: Cytotoxicity against mouse J774.A1 cells assessed as reduction in viability at 20 uM incubated for 20 hrs by MTT assay; format: toxicity, cell-based; settings: j774.a1, 20 h; summary of the method: as §2
[9] = system: Leishmania donovani; test: Inhibition of recombinant Leishmania donovani DNA topoisomerase IB mediated relaxation activity expressed in Escherichia coli BL21 (DE3) cells using supercoiled pHOT1 DNA as substrate at 400 uM incubated for 25 mins by EtBr staining based agarose gel electrophoresis analysis relative to control; summary of the method: as §1
[10] = system: Leishmania donovani; test: Inhibition of recombinant Leishmania donovani DNA topoisomerase IB mediated relaxation activity expressed in Escherichia coli BL21 (DE3) cells using supercoiled pHOT1 DNA as substrate at 500 uM incubated for 25 mins by EtBr staining based agarose gel electrophoresis analysis; summary of the method: as §1

Compound: Cc1ccc(C(c2c[nH]c3ccccc23)c2c[nH]c3ccccc23)cc1
- IC50 [1]: 54.3 µM

Compound: CC[C@@]1(O)C(=O)OCc2c1cc1n(c2=O)Cc2cc3ccccc3nc2-1
- inhibition [2]: Active

Compound: CC(=O)OC[C@H]1O[C@@H](n2ccc3cc(Br)ccc32)[C@H](OC(C)=O)[C@@H](OC(C)=O)[C@@H]1OC(C)=O
- inhibition [3]: > 90%

Compound: OC[C@H]1O[C@@H](n2cc(C(c3ccc(F)cc3)c3cn([C@@H]4O[C@H](CO)[C@@H](O)[C@@H](O)[C@H]4O)c4ccc(Br)cc34)c3cc(Br)ccc32)[C@H](O)[C@H](O)[C@@H]1O (some centres undefined)
- IC50 [1]: 27.9 µM
- Activity [4]: 96.25%
- Activity [5]: 70.11%
- CC50 at 20 h [6]: 89.2 µM
- inhibition [3]: 100%
- Activity [7]: 69.77%
- Activity [8]: 81.05%
- inhibition [9]: 100%

Compound: COc1ccc(C(c2c[nH]c3ccccc23)c2c[nH]c3ccccc23)cc1
- IC50 [1]: 54.9 µM

Compound: CSc1ccc(C(c2c[nH]c3ccc(Br)cc23)c2c[nH]c3ccc(Br)cc23)cc1
- IC50 [1]: > 100 µM

Compound: C[C@@H]1[C@H](O)[C@@H](C)/C=C/C=C/C=C/C=C/C=C/C=C/C=C/[C@H](O[C@@H]2O[C@H](C)[C@@H](O)[C@H](N)[C@@H]2O)C[C@@H]2O[C@](O)(C[C@@H](O)C[C@@H](O)[C@H](O)CC[C@@H](O)C[C@@H](O)CC(=O)O[C@H]1C)C[C@H](O)[C@H]2C(=O)O [AMPHOTERICIN B]
- IC50 [1]: 0.4 µM

Compound: Cc1ccc(C(c2c[nH]c3ccc(Br)cc23)c2c[nH]c3ccc(Br)cc23)cc1
- IC50 [1]: 59.2 µM

Compound: CC(=O)OC[C@H]1O[C@@H](n2cc(C(c3ccc(F)cc3)c3cn([C@@H]4O[C@H](COC(C)=O)[C@@H](OC(C)=O)[C@H](OC(C)=O)[C@H]4OC(C)=O)c4ccc(Br)cc34)c3cc(Br)ccc32)[C@H](OC(C)=O)[C@@H](OC(C)=O)[C@@H]1OC(C)=O
- IC50 [1]: 29.1 µM
- inhibition [3]: 100%
- inhibition [9]: 100%

Compound: O=[N+]([O-])c1ccc(C(c2c[nH]c3ccc(Br)cc23)c2c[nH]c3ccc(Br)cc23)cc1
- IC50 [1]: 48.5 µM

Compound: Fc1ccc(C(c2c[nH]c3cc(Cl)ccc23)c2c[nH]c3cc(Cl)ccc23)cc1
- IC50 [1]: > 100 µM

Compound: Clc1ccc2c(C(c3ccc(Br)cc3)c3c[nH]c4cc(Cl)ccc34)c[nH]c2c1
- IC50 [1]: 74.3 µM

Compound: Fc1ccc(C(c2c[nH]c3ccc(Br)cc23)c2c[nH]c3ccc(Br)cc23)cc1
- IC50 [1]: 34.8 µM
- Activity [4]: 39.59%
- Activity [5]: 30.34%
- CC50 at 20 h [6]: 4.45 µM
- Activity [7]: 21.73%
- Activity [8]: 34.28%
- inhibition [10]: inactive

Compound: Brc1ccc(C(c2c[nH]c3ccccc23)c2c[nH]c3ccccc23)cc1
- IC50 [1]: 47 µM
- inhibition [10]: inactive

Compound: Clc1ccc(C(c2c[nH]c3ccccc23)c2c[nH]c3ccccc23)cc1
- IC50 [1]: 57.1 µM

Compound: O=[N+]([O-])c1ccc(C(c2c[nH]c3cc(Cl)ccc23)c2c[nH]c3cc(Cl)ccc23)cc1
- IC50 [1]: 48.4 µM

Compound: OC[C@H]1O[C@@H](n2ccc3cc(Br)ccc32)[C@H](O)[C@@H](O)[C@@H]1O
- inhibition [3]: > 90%

Compound: O=[N+]([O-])c1ccc(C(c2c[nH]c3ccccc23)c2c[nH]c3ccccc23)cc1
- IC50 [1]: > 100 µM

Compound: Clc1ccc(C(c2c[nH]c3cc(Cl)ccc23)c2c[nH]c3cc(Cl)ccc23)cc1
- IC50 [1]: 53.2 µM

Compound: Fc1ccc2[nH]cc(C(c3ccc(Cl)cc3)c3c[nH]c4ccc(F)cc34)c2c1
- IC50 [1]: 31.4 µM
- Activity [4]: 40.15%
- Activity [5]: 32.04%
- CC50 at 20 h [6]: 4.51 µM
- Activity [7]: 26.14%
- Activity [8]: 33.53%
- inhibition [10]: inactive

Compound: Brc1ccc(C(c2c[nH]c3ccc(Br)cc23)c2c[nH]c3ccc(Br)cc23)cc1
- IC50 [1]: > 100 µM

Compound: Fc1ccc(C(c2c[nH]c3ccccc23)c2c[nH]c3ccccc23)cc1
- IC50 [1]: 36.2 µM
- Activity [4]: 26.23%
- Activity [5]: 19.81%
- CC50 at 20 h [6]: 5.71 µM
- Activity [7]: 15.89%
- Activity [8]: 20.05%
- inhibition [10]: inactive

Compound: Clc1ccc(C(c2c[nH]c3ccc(Br)cc23)c2c[nH]c3ccc(Br)cc23)cc1
- IC50 [1]: 41.8 µM
- inhibition [10]: inactive

Compound: COc1ccc(C(c2c[nH]c3ccc(Br)cc23)c2c[nH]c3ccc(Br)cc23)cc1
- IC50 [1]: > 100 µM

Compound: CSc1ccc(C(c2c[nH]c3ccccc23)c2c[nH]c3ccccc23)cc1
- IC50 [1]: > 100 µM
